Many of the other results were omitted from the sample, so hits are more common in it than they were.
T cruzi inh: T. cruzi replication inhibition | T. cruzi beta-gal in NIH3T3, luminescence, 90 h | inhibition, % (concentration not given with the values) | hit rate 1.4% among 300,000;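 active = mean inhibition across valid replicates above about 55%, limit read from the data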;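 note: signal also drops with host cell toxicity which is not excluded here; 0% = plate median of DMSO wells and 100% = zero luminescence signal; higher percent means less beta-gal luminescence so fewer parasites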
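Material: NIH/3T3 host cells with β-galactosidase reporter T. cruzi; Input: 5,000 host fibroblasts per well; Medium: DMEM, 2% fetal bovine serum; Compound: 50 nL DMSO compound solution per well; Schedule: 3 h host attachment, then at least 90 h co-culture; Detection: luminescent β-galactosidase signal after 60 min lysis.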
XBP1 UPR activ: activators of adaptive arm of unfolded protein response (XBP1). activation, % at 20 µM. hit rate 0.33% among 330,000. CHO-XBP1 luciferase reporter, IRE1-XBP1 UPR activation, luminescence; percent of tunicamycin response, DMSO as zero;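 active = versus positive control, 20 µM dose yields 30% or more activation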;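 note: 100% = tunicamycin at 10 µg/mL and 0% = DMSO only wells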
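Assay system: IRE1-XBP1 luciferase reporter CHO line. Input: 1000 cells/well. Buffer or medium: F12 with 10% serum. Doses: 20 µM, 1% DMSO. Times: overnight seeding at 37 °C, 6 h compound treatment at 37 °C. Technique: Steady-Glo luciferase glow luminescence, 10 min after reagent addition.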
Dynein cargo inh: blocks dynein driven cargo transport along microtubules. hit rate 0.47% among 220,000. z-score, hits read low. AID 1381. 3617.4 mouse cells, GR-EGFP nuclear translocation imaging; test concentration mostly 20 µM; stimulated with dexamethasone, 1 µM; stronger effect = lower value;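 active = plate z-score of nuclear minus cytoplasmic receptor signal below a set negative limit, without overly bright fluorescence or cell loss, cut at about -3.5 in these data, passing the limit was not always enough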;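 note: z-score of nuclear minus cytoplasmic ring GR-EGFP intensity difference per well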
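Buffer or medium: tet-free, stripped-serum medium; reagent: dexamethasone at 1.0 µM final, 30 min; incubation: 48 h induction, 1 h compound, 30 min dex at 37 °C; measured by: formaldehyde fixation, Hoechst nuclear stain, 10x automated fluorescence imaging; read-out: nuclear-to-cytoplasmic GR-EGFP distribution per well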
CHOP inh: inhibitors of CHOP induction in ER stress response; CHO-K1 CHOP-promoter luciferase, tunicamycin-induced, 15-18 h; inhibition, % at 10 µM; hit rate 3.8% among 220,000;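 active = compounds that reduced the stress-induced luciferase reporter signal by more than about 70% of percent inhibition, limit read from the data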;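 note: 0% = tunicamycin plus vehicle and 100% = wells without tunicamycin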
UPR CHOP act: activators of apoptotic arm of unfolded protein response (CHOP) | CHO-CHOP luciferase reporter, UPR activation, luminescence; percent of tunicamycin response over DMSO baseline | activation, % at 10 µM | hit rate 0.34% among 330,000;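 active = at 10 µM dose, activation of 40% or more, normalized to positive control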;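 note: 100% = tunicamycin at 10 µg/mL and 0% = DMSO alone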
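System: CHO CHOP reporter cells. Amount: 500 cells per well. Buffer or medium: F12 medium, 10% FBS. Compound dosing: one dose, 10 µM in 0.5% DMSO. Incubation: 6 h compound exposure at 37 °C after overnight seeding. Technique: Steady-Glo luciferase luminescence. Benchmarks: tunicamycin and DMSO controls.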
L major viab: Leishmania major promastigote growth inhibition; inhibition, % at 10 µM; Leishmania major promastigotes, resazurin fluorescence viability; hit rate 9% among 200,000; in the data active = inhibition above about 50%;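 note: promastigotes grown with compound for 44 hours at 28 °C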
* hit, by the source's call; ? = inconclusive; . = no result given.

SMILES	T cruzi inh	XBP1 UPR activ	Dynein cargo inh	CHOP inh	UPR CHOP act	L major viab
CCn1cc(C(=O)NCCCN(CC(C)C)CC(C)C)c(=O)c2cc(S(=O)(=O)N3CCOCC3)ccc21	-1	-4	.	.	1	.
Cc1cc(C)c(C)c(S(=O)(=O)N2CCN(CC(=O)c3c(N)n(Cc4ccccc4)c(=O)n(C)c3=O)CC2)c1C	52	9	3.7	38	8	99*
COc1ccc(-n2c(C)nc3cc(C(=O)NCc4ccc5c(c4)OCO5)ccc32)cc1	-1	-1	3	14	2	83*
COc1cccc(CC(=O)n2nc(N)c3cc4ccc(OC)cc4nc32)c1	0	0	-0.79	95*	1	-4
Cc1c(O)ccc2c(CN3CCN(Cc4ccccc4)CC3)cc(=O)oc12	56*	2	.	.	-2	.
Cc1ccc(C)c(NS(=O)(=O)c2ccc3c(c2)Cc2cc(S(=O)(=O)Nc4cc(C)ccc4C)ccc2-3)c1	.	.	-0.18	83*	.	21
O=C(COC(=O)c1ccc(S(=O)(=O)N2CCCCC2)cc1)Nc1ccccc1Cl	.	-3	.	.	-1	.
COc1cc(/C=N/NC(=Nc2ccc(C)cc2)c2nc3ccccc3s2)ccc1O	42	-5	-0.77	74*	-6	6
CC(C)n1c(NCc2cc(Cl)ccc2O)nc2ccccc21	9	1	-0.5	51	0	66*
CC(C)c1nnc(NC(=O)CCS(=O)(=O)Cc2ccccc2)s1	-14	-3	.	.	0	.
COc1cc2c3c(c1)C(C)CC(C)(C)N3C(=O)C2=O (stereo not drawn)	6	7	-0.52	-1	-1	0
O=C(O)c1ccc(NS(=O)(=O)c2cc(C(=O)O)ccc2Br)cc1	-8	-5	0.63	31	-1	99*
O=C1CC(c2ccc(Cl)cc2)CC(O)=C1C=NCCO (stereo not drawn)	6	0	.	.	1	.
O=C(CN1C(=O)c2ccccc2S1(=O)=O)N1CCN(Cc2ccc3c(c2)OCO3)CC1	-4	-2	-0.47	43	1	11
CC(=O)Nc1ccccc1OCC(=O)NC(C)c1ccccc1 (stereo not drawn)	16	0	0.45	18	-2	4
CCCCCCCCNC(=O)c1cccnc1SCC(=O)Nc1ccc(OC)cc1OC	28	-3	0.7	62	3	86*
COc1ccc2nc3c(cc2c1)c(NC(=O)c1cccs1)nn3CC(C)C	?	-2	-0.8	27	2	84*
O=C(CN1CCN(c2ccc(O)cc2)CC1)Nc1ccc(SC(F)F)cc1	-16	-2	-0.67	62	1	57*
N#C/C(=C/c1ccc(-c2ccc(Br)cc2)o1)C(=O)NC1CCCCC1	9	1	-0.29	58	5	81*
CC(=O)NNC(=S)NC(=O)c1ccc(C)cc1	-16	1	-0.31	80*	2	10
CCN(CC)CCCNC(=O)CSc1nc2c(c(C(F)(F)F)n1)CCc1ccccc1-2	26	-3	-0.27	13	-2	60*
COc1ccc(C(=O)Oc2cccc3cccnc23)cc1[N+](=O)[O-]	-6	5	0.12	32	-1	93*
O=C(NCCC1=CCCCC1)C(=O)NCC1OCCCN1S(=O)(=O)c1ccccc1 (stereo not drawn)	0	-1	-0.021	24	-1	96*
Cc1c(N(C)S(=O)(=O)c2ccc(Cl)c(C(=O)N3CCC(C(N)=O)CC3)c2)c(=O)n(-c2ccccc2)n1C	-12	-1	.	.	1	.
Cc1nn(Cc2ccccc2)c(C)c1NC(=O)c1noc2c1CCc1ccccc1-2	17	1	-0.87	86*	0	3
SMILES	T cruzi inh	XBP1 UPR activ	Dynein cargo inh	CHOP inh	UPR CHOP act	L major viab
Oc1c(C(Nc2nc3ccccc3s2)c2ccco2)ccc2cccnc12 (stereo not drawn)	?	-1	0.32	.	3	100*
Cc1ccc(C(=O)NCC(=O)OCC(=O)c2ccc(Br)s2)cc1	-2	1	.	.	1	.
Cc1cc(C)cc(NC(=O)Cn2nnc(C(=O)NCc3cccs3)c2N)c1	13	-3	.	.	-2	.
Cc1nc2cc(-c3ccccc3)sc2c(=O)n1N	4	-11	-0.017	74*	-9	15
O=C(CSCc1ccccc1)N/N=C/c1ccc(OCC(=O)N2CCCCC2)cc1	-11	.	0.11	-18	.	57*
O=C1/C(=C/c2ccc([N+](=O)[O-])cc2)CCc2ccccc21	-10	-4	-2.3	-1	2	.
COc1ccc(C(=O)c2coc(-c3ccccc3C(=O)O)c2C(=O)O)cc1	-12	1	-0.72	-1	1	-2
CCCOc1ccc(NCC(=O)Nc2ccc(C)cc2C)cc1	76*	-2	-0.4	38	-3	7
CC(=O)N1CCN(CC(=O)Nc2sccc2C#N)CC1	7	-3	-0.35	2	0	1
CCC(=O)N/N=C/c1ccc(OS(=O)(=O)c2ccccc2)cc1	-2	0	0.59	15	1	57*
Cc1ccc(NC(=O)C2CCN(S(=O)(=O)c3cc([N+](=O)[O-])ccc3Cl)CC2)nc1	.	-3	.	.	7	.
O=C(Nc1nnc(SCc2ccc(F)cc2)s1)c1ccc2ncsc2c1	-6	.	0.19	73*	.	10
CC(C)Cc1cc(C(=O)N2N=C(C(F)F)CC2(O)C(F)F)c2ccccc2n1 (stereo not drawn)	15	-2	0.015	32	-1	11
c1ccc(Oc2nc3ccccc3n3cccc23)cc1	-8	-4	0.16	70*	-1	4
COc1ccc(O)c(/C=N/Nc2nc3ccccc3[nH]2)c1	-16	-2	1.1	-31	5	88*
C[C@H](CO)N1C[C@H](C)[C@@H](CN(C)C(=O)NC2CCCCC2)Oc2c(NC(=O)Nc3ccc(C(F)(F)F)cc3)cccc2C1=O	.	3	.	.	4	.
COc1ccc(-c2csc(N(Cc3ccco3)C(=O)c3cccs3)n2)cc1	15	0	-0.41	23	4	.
CN(C)NC(=O)c1ccsc1NC(=O)c1ccc(S(=O)(=O)N2CCCC2)cc1	-1	1	-0.85	6	0	.
Cc1ccc(NC(=O)COC(=O)Cn2cnc3c2c(=O)n(C)c(=O)n3C)c(Cl)c1	0	5	0.11	15	2	-10
O=C(COC(=O)c1ccccc1Br)NCc1ccccc1	-27	1	0.82	-17	0	60*
Cc1ccc(NC(=O)C(OC(=O)c2ccc(F)cc2)c2ccccc2)cc1Cl (stereo not drawn)	-2	.	-1.2	73*	.	4

Bioassay records from PubChem.
